molecular target: T1, B2 bradykinin receptor (Homo sapiens, UniProt P30411); assay: Inhibition of specific binding of [3H]BK at 1 nM to human bradykinin receptor B2 expressed in CHO cells by 50%.; type: cell-based
T1 sequence (P30411 whole entry): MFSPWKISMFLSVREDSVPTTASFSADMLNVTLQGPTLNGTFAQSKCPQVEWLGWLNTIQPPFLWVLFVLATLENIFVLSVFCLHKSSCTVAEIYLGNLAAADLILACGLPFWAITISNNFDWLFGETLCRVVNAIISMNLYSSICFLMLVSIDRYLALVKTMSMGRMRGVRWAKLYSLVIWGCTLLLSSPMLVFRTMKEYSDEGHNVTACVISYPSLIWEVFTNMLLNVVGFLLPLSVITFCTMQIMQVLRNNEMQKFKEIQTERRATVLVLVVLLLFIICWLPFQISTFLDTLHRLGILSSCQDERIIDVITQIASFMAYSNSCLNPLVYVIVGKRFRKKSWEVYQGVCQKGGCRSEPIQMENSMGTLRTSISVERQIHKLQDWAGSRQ
Outline: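 Intact CHO (dhfr−) cells stably expressing human B2, seeded 3.0 × 10⁴/well for 1 day. Incubated with [3H]BK and compound 2 h at 4 °C in HEPES/N-methyl-D-glucamine buffer pH 7.2 with enalaprilat, bacitracin and 0.1% BSA. Cells lysed in SDS/NaOH and counted; nonspecific binding with 1 μM BK. Three experiments.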

IC50	Compound
1.8 nM	CC(=O)Nc1ccc(/C=C/C(=O)NCC(=O)N(C)c2ccc(Cl)c(COc3cccc4c(N5CCOCC5)cc(C)nc34)c2Cl)cn1
0.52 nM	Cc1cc(N2CCCCC2)c2cccc(OCc3c(Cl)ccc(N(C)C(=O)CNC(=O)/C=C/c4ccc(C(=O)Nc5ccncc5)cc4)c3Cl)c2n1.Cl
5.9 nM	Cc1cc(N(C)C)c2cccc(OCc3c(Cl)ccc(N(C)C(=O)CNC(=O)/C=C/c4ccc(C(=O)NCc5ccccn5)cc4)c3Cl)c2n1.Cl
1.6 nM	Cc1cc(N2CCCCC2)c2cccc(OCc3c(Cl)ccc(N(C)C(=O)CNC(=O)/C=C/c4ccc(NC(=O)c5ccncc5)cc4)c3Cl)c2n1.Cl
2500 nM	CNC(=O)c1ccc(/C=C/C(=O)NCC(=O)N(C)c2ccc(Cl)c(COc3cccc4c(NCCN(C)C)cc(C)nc34)c2Cl)cc1
0.47 nM	Cc1cc(N(C)C)c2cccc(OCc3c(Cl)ccc(N(C)C(=O)CNC(=O)/C=C/c4ccc(NC(=O)c5ccncc5)cc4)c3Cl)c2n1.Cl
1.1 nM	CNC(=O)c1ccc(/C=C/C(=O)NCC(=O)N(C)c2ccc(Cl)c(COc3cccc4c(N5CCOCC5)cc(C)nc34)c2Cl)cn1.Cl
2.2 nM	Cc1cc(N(C)C)c2cccc(OCc3c(Cl)ccc(N(C)C(=O)CNC(=O)Nc4cccc(C(=O)Nc5ccncc5)c4)c3Cl)c2n1.Cl
1.6 nM	CNC(=O)c1ccc(/C=C/C(=O)NCC(=O)N(C)c2ccc(Cl)c(COc3cccc4c(N(C)C)cc(C)nc34)c2Cl)cn1.Cl
0.7 nM	Cc1cc(N(C)C)c2cccc(OCc3c(Cl)ccc(N(C)C(=O)CNC(=O)/C=C/c4ccc(C(=O)Nc5ccncc5)cc4)c3Cl)c2n1.Cl
1 nM	Cc1cc(N2CCOCC2)c2cccc(OCc3c(Cl)ccc(N(C)C(=O)CNC(=O)/C=C/c4ccc(NC(=O)c5ccncc5)cc4)c3Cl)c2n1.Cl
0.64 nM	Cc1cc(N2CCOCC2)c2cccc(OCc3c(Cl)ccc(N(C)C(=O)CNC(=O)/C=C/c4ccc(C(=O)Nc5ccncc5)cc4)c3Cl)c2n1.Cl
2.5 nM	Cc1cc(N2CCCCC2)c2cccc(OCc3c(Cl)ccc(N(C)C(=O)CNC(=O)/C=C/c4ccc(C(=O)NCc5ccccn5)cc4)c3Cl)c2n1.Cl
4.2 nM	CC(=O)Nc1ccc(/C=C/C(=O)NCC(=O)N(C)c2ccc(Cl)c(COc3cccc4c(N(C)C)cc(C)nc34)c2Cl)cn1.Cl

system: CHO; assay: Relative agonistic activity in IP formation compared to BK (10 nM) IPs in CHO cells expressing the cloned human B2 receptor at 1 uM concentration; type: functional, Cricetulus griseus
Outline: (§1)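 Human B2-CHO cells labeled 24 h with [3H]inositol (1 μCi/mL). Preincubated in PBS/0.2% BSA with 10 mM LiCl for 30 min at 37 °C, then compound for 30 min at 37 °C. Stopped with 5% TCA. IP1–IP3 separated on AG 1-X8 and counted. Basal counts subtracted; response expressed relative to 10 nM BK.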

Compound	Relative agonistic activity
Cc1cc(N2CCCCC2)c2cccc(OCc3c(Cl)ccc(N(C)C(=O)CNC(=O)/C=C/c4ccc(C(=O)Nc5ccncc5)cc4)c3Cl)c2n1.Cl	5.7%
Cc1cc(N2CCCCC2)c2cccc(OCc3c(Cl)ccc(N(C)C(=O)CNC(=O)/C=C/c4ccc(NC(=O)c5ccncc5)cc4)c3Cl)c2n1.Cl	5.6%
Cc1cc(N2CCOCC2)c2cccc(OCc3c(Cl)ccc(N(C)C(=O)CNC(=O)/C=C/c4ccc(NC(=O)c5ccncc5)cc4)c3Cl)c2n1.Cl	-0.1%

system: CHO; assay: Relative agonistic activity in IP formation compared to BK (10 nM) IPs in CHO cells expressing the cloned human B2 receptor at 10 uM concentration; type: functional, Cricetulus griseus; outline: as §1

Compound	Relative agonistic activity
Cc1cc(N2CCCCC2)c2cccc(OCc3c(Cl)ccc(N(C)C(=O)CNC(=O)/C=C/c4ccc(C(=O)Nc5ccncc5)cc4)c3Cl)c2n1.Cl	12.7%
Cc1cc(N2CCCCC2)c2cccc(OCc3c(Cl)ccc(N(C)C(=O)CNC(=O)/C=C/c4ccc(NC(=O)c5ccncc5)cc4)c3Cl)c2n1.Cl	5.3%
Cc1cc(N2CCOCC2)c2cccc(OCc3c(Cl)ccc(N(C)C(=O)CNC(=O)/C=C/c4ccc(NC(=O)c5ccncc5)cc4)c3Cl)c2n1.Cl	0.9%

molecular target: T2, B2 bradykinin receptor (Cavia porcellus, UniProt O70526); assay: Inhibition of specific binding of [3H]BK at 0.06 nM to bradykinin receptor B2 in guinea pig ileum membrane preparations by 50%.; type: cell membranes
T2 sequence (O70526 whole entry): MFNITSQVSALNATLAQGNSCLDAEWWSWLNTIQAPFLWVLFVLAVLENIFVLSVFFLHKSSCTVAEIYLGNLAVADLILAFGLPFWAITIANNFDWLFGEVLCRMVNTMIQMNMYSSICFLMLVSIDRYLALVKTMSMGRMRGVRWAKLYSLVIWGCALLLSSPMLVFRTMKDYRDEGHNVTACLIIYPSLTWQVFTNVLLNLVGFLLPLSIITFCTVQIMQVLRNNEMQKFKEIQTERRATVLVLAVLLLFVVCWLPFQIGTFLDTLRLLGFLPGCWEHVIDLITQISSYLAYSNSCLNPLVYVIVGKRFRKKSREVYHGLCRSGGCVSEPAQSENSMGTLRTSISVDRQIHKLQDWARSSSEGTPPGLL
Outline: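 Ileum membranes from male Hartley guinea pigs, 0.2 mg protein/mL, in TES pH 6.8 containing phenanthroline, bacitracin, DTT, captopril and 0.1% BSA. Incubated with [3H]BK and compound at room temperature for 60 min. GF/B filtration, scintillation counting; nonspecific binding with 1 μM BK. Three experiments.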

IC50	Compound
65 nM	CC(=O)Nc1ccc(/C=C/C(=O)NCC(=O)N(C)c2ccc(Cl)c(COc3cccc4c(N5CCOCC5)cc(C)nc34)c2Cl)cn1
240 nM	Cc1cc(N2CCCCC2)c2cccc(OCc3c(Cl)ccc(N(C)C(=O)CNC(=O)/C=C/c4ccc(C(=O)Nc5ccncc5)cc4)c3Cl)c2n1.Cl
28 nM	Cc1cc(N(C)C)c2cccc(OCc3c(Cl)ccc(N(C)C(=O)CNC(=O)/C=C/c4ccc(C(=O)NCc5ccccn5)cc4)c3Cl)c2n1.Cl
75 nM	Cc1cc(N2CCCCC2)c2cccc(OCc3c(Cl)ccc(N(C)C(=O)CNC(=O)/C=C/c4ccc(NC(=O)c5ccncc5)cc4)c3Cl)c2n1.Cl
2300 nM	CNC(=O)c1ccc(/C=C/C(=O)NCC(=O)N(C)c2ccc(Cl)c(COc3cccc4c(NCCN(C)C)cc(C)nc34)c2Cl)cc1
6.9 nM	Cc1cc(N(C)C)c2cccc(OCc3c(Cl)ccc(N(C)C(=O)CNC(=O)/C=C/c4ccc(NC(=O)c5ccncc5)cc4)c3Cl)c2n1.Cl
85 nM	CNC(=O)c1ccc(/C=C/C(=O)NCC(=O)N(C)c2ccc(Cl)c(COc3cccc4c(N5CCOCC5)cc(C)nc34)c2Cl)cn1.Cl
12 nM	Cc1cc(N(C)C)c2cccc(OCc3c(Cl)ccc(N(C)C(=O)CNC(=O)Nc4cccc(C(=O)Nc5ccncc5)c4)c3Cl)c2n1.Cl
1.2 nM	CNC(=O)c1ccc(/C=C/C(=O)NCC(=O)N(C)c2ccc(Cl)c(COc3cccc4c(N(C)C)cc(C)nc34)c2Cl)cn1.Cl
5.1 nM	Cc1cc(N(C)C)c2cccc(OCc3c(Cl)ccc(N(C)C(=O)CNC(=O)/C=C/c4ccc(C(=O)Nc5ccncc5)cc4)c3Cl)c2n1.Cl
29 nM	Cc1cc(N2CCOCC2)c2cccc(OCc3c(Cl)ccc(N(C)C(=O)CNC(=O)/C=C/c4ccc(NC(=O)c5ccncc5)cc4)c3Cl)c2n1.Cl
37 nM	Cc1cc(N2CCOCC2)c2cccc(OCc3c(Cl)ccc(N(C)C(=O)CNC(=O)/C=C/c4ccc(C(=O)Nc5ccncc5)cc4)c3Cl)c2n1.Cl
40 nM	Cc1cc(N2CCCCC2)c2cccc(OCc3c(Cl)ccc(N(C)C(=O)CNC(=O)/C=C/c4ccc(C(=O)NCc5ccccn5)cc4)c3Cl)c2n1.Cl
6.3 nM	CC(=O)Nc1ccc(/C=C/C(=O)NCC(=O)N(C)c2ccc(Cl)c(COc3cccc4c(N(C)C)cc(C)nc34)c2Cl)cn1.Cl

system: Cavia porcellus; assay: In vivo functional antagonistic activity in inhibiting BK (5 ug/kg, i.v.) induced bronchoconstriction in guinea pigs by 100 ug/kg iv administration
Outline: (§2)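 Male Hartley guinea pigs (470–750 g), fasted overnight, pentobarbital 30 mg/kg i.p., ventilated 10 mL/kg at 60 breaths/min, alcuronium 0.5 mg/kg i.v., propranolol 10 mg/kg s.c. BK in saline/0.1% BSA i.v.; compound in 5% citric acid i.v. 25 min after first BK, BK repeated 5 min later. Peak insufflation pressure rise (Konzett–Rössler); % inhibition versus vehicle, n = 3–4.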

Compound	Inhibition
CC(=O)Nc1ccc(/C=C/C(=O)NCC(=O)N(C)c2ccc(Cl)c(COc3cccc4c(N5CCOCC5)cc(C)nc34)c2Cl)cn1	47.8%
Cc1cc(N(C)C)c2cccc(OCc3c(Cl)ccc(N(C)C(=O)CNC(=O)/C=C/c4ccc(C(=O)NCc5ccccn5)cc4)c3Cl)c2n1.Cl	97.3%
CNC(=O)c1ccc(/C=C/C(=O)NCC(=O)N(C)c2ccc(Cl)c(COc3cccc4c(N5CCOCC5)cc(C)nc34)c2Cl)cn1.Cl	72.3%
Cc1cc(N(C)C)c2cccc(OCc3c(Cl)ccc(N(C)C(=O)CNC(=O)Nc4cccc(C(=O)Nc5ccncc5)c4)c3Cl)c2n1.Cl	97.7%
Cc1cc(N2CCOCC2)c2cccc(OCc3c(Cl)ccc(N(C)C(=O)CNC(=O)/C=C/c4ccc(C(=O)Nc5ccncc5)cc4)c3Cl)c2n1.Cl	91.8%
Cc1cc(N2CCCCC2)c2cccc(OCc3c(Cl)ccc(N(C)C(=O)CNC(=O)/C=C/c4ccc(C(=O)NCc5ccccn5)cc4)c3Cl)c2n1.Cl	72.6%

system: Cavia porcellus; assay: In vivo functional antagonistic activity in inhibiting BK (5 ug/kg, i.v.) induced bronchoconstriction in guinea pigs by 10 ug/kg iv administration; outline: as §2

Compound	Inhibition
Cc1cc(N(C)C)c2cccc(OCc3c(Cl)ccc(N(C)C(=O)CNC(=O)/C=C/c4ccc(C(=O)N(C)C)cc4)c3Cl)c2n1.Cl.Cl	73.4%
Cc1cc(N(C)C)c2cccc(OCc3c(Cl)ccc(N(C)C(=O)CNC(=O)/C=C/c4ccc(NC(=O)c5ccncc5)cc4)c3Cl)c2n1.Cl	59%
CNC(=O)c1ccc(/C=C/C(=O)NCC(=O)N(C)c2ccc(Cl)c(COc3cccc4c(N(C)C)cc(C)nc34)c2Cl)cn1.Cl	85.5%
Cc1cc(N(C)C)c2cccc(OCc3c(Cl)ccc(N(C)C(=O)CNC(=O)/C=C/c4ccc(C(=O)Nc5ccncc5)cc4)c3Cl)c2n1.Cl	86.3%
Cc1cc(N2CCOCC2)c2cccc(OCc3c(Cl)ccc(N(C)C(=O)CNC(=O)/C=C/c4ccc(C(=O)Nc5ccncc5)cc4)c3Cl)c2n1.Cl	46.2%
CC(=O)Nc1ccc(/C=C/C(=O)NCC(=O)N(C)c2ccc(Cl)c(COc3cccc4c(N(C)C)cc(C)nc34)c2Cl)cn1.Cl	89.4%
